# From PubChem BioAssay AID504382 (The Scripps Research Institute Molecular Screening Center, 2011)
# The whole screen tested about 2,500 compounds, of which about 460 (18%) were called active. Not all results are given here. Values without a mark were called inactive.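 How the source made its calls: active means mean activation above a cutoff of low control average plus 3 SD from the earlier screen (cut at about 12% in these data); inactive means the rest.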
# Test: compound fluorescence interference without thin filaments, confirmation, artefact control for cardiac RTF calcium sensitizer project, biochemical (AID 504382)
# Details: IANBD fluorescence interference counterscreen, buffer, EC20 Ca2+; at 7.2 µM; hits give high values; scaled: EC20 calcium 0, EC100 calcium 100
# Procedure, shortened: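 Technique: fluorescence, 480/540 nm / Medium: MOPS-based buffer with KCl, MgCl2, EGTA, NTA, DTT, pH 7.2 / Probe or stimulus: calcium at EC20 level, 0.472 mM final / Repeats: triplicate wells per compound / Times: 15 min compound exposure at 25 °C / Measure: compound fluorescence interference relative to control well signal range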
row,SMILES,fluorescence artifact activation
1,C/C(=N/Nc1ccnc2cc(Cl)ccc12)c1ccc(N)cc1,2.55%
2,COc1ccc(N=C(N)N=C(N)N)c(OC)c1,0%
3,CCOC(=O)C1CCCN(C2=NC(=O)/C(=C/c3ccc(O)c(OC)c3)S2)C1 (stereo not drawn),0.04%
4,O=C(Nc1cnn(Cc2c(Cl)cccc2Cl)c1)C(c1ccccc1)c1ccccc1,-0.07%
5,CC1C2(C)OC(=N)C(C#N)(C(C)O2)C1(C#N)C#N (stereo not drawn),0.64%
6,O=C1NCCN1c1ncc([N+](=O)[O-])s1,4.21%
7,N#Cc1ccc(S(=O)(=O)NC2CCN(Cc3ccccc3)CC2)cc1,2.37%
8,O=C(NC1CCCCC1)c1cccc2c1C(=O)c1ccc(N3CCC(Cc4ccccc4)CC3)cc1S2(=O)=O,0.54%
9,C=CCN1C(=O)[C@@H]2Cc3c([nH]c4ccccc34)C(c3ccc(O)cc3)N2C1=S (stereo partly drawn),-0.05%
10,Cc1nc([N+](=O)[O-])c(Sc2nc3ccccc3n2C)n1Cc1ccccc1,17.2% (active)
11,COc1ccc2ccccc2c1C(O)c1nccn1C (stereo not drawn),10.5%
12,CC(C)(C)OC(=O)[C@H](Cc1ccccc1)NC(=O)c1nc[nH]c1C(=O)NCc1ccccc1,4.14%
13,Cc1ccc(-n2nnnc2C(=Cc2ccc(N(C)C)cc2)c2nnnn2-c2ccc(C)cc2)cc1,0.09%
14,Nc1c(S(=O)(=O)c2ccccc2)c2nc3ccccc3nc2n1/N=C/c1ccco1,-0.02%
15,CN(C)c1ccc(/C=C(\C#N)C(=O)Nc2nc3c(s2)CCN(Cc2ccccc2)C3)cc1,0.06%
16,O=C(COC(=O)c1cc(-c2cccc3ccccc23)nc2ccccc12)NC1CCS(=O)(=O)C1 (stereo not drawn),0.37%
17,O=C(NCCOc1ccccc1Cl)C(=O)Nc1ccccc1,0.07%
18,CCN(CC)c1ccc2cc(S(=O)(=O)c3ccc(Cl)cc3)c(=O)oc2c1,156% (active)
19,C=CCN1C(=O)/C(=C\C=C2\N(C)c3ccccc3C2(C)C)SC1=S,0.06%
20,Cc1ccc(C(=O)COC(=O)C2CCC2)cc1,7.89%
21,O=c1oc2ccccc2cc1-c1ccc(O)cc1O,30.6% (active)
22,COc1ccc(-c2cc(C(F)(F)F)c3c(N)c(C(=O)NCCSC)sc3n2)cc1,0.08%
23,O=C(CSc1n[nH]c(-c2cccs2)n1)N1CCOCC1,-0.05%
24,CC(=O)c1cccc(NC(=S)NC2CCCCC2)c1,0.08%

row,SMILES,fluorescence artifact activation
1,O=[n+]1c2c(n([O-])c3ccccc31)CCC2,8.78%
2,O=C1OCC/C1=C\c1ccccc1O,-0.06%
3,Cc1cc(/C=C2\SC(=S)N(C)C2=O)c(C)n1-c1ccccc1O,3.34%
4,COc1ccc(OC)c2[nH]c(=O)c(CCNS(=O)(=O)c3ccc(Cl)cc3)cc12,-0.04%
5,CN(/N=C/c1ccc(O)cc1O)c1ncc(C(F)(F)F)cc1Cl,0.11%
6,Cc1c2ccccc2nc2c(F)c(N(C)C)c(F)c(F)c12,0.16%
7,O=C([O-])c1ccccc1-[n+]1c(-c2ccccc2)cc(-c2ccccc2)cc1-c1ccccc1,0%
8,COc1ccc(CN(Cc2cccn2C)S(=O)(=O)c2ccccc2)cc1,0.19%
9,CCCCOC(=O)Cn1c2ccc(OC)cc2c2nc3ccccc3nc21,0.92%
10,CN1C(=O)/C(=C\C=C2/CCCN2C)N(C)C1=S,56.9% (active)
11,CCN(CC)C(=O)c1ccc(/C=C/c2c[nH]c3ccccc23)[n+](C)c1,0.26%
12,CSc1ccc(Cl)c(C(=O)NNC(=O)c2csc(N3CCOCC3)n2)c1,2.41%
13,O=C(CCSc1ccccc1)N1CCN(C(=O)c2ccco2)CC1,25.9% (active)
14,CN1c2ccccc2C(O)=C(C(=S)Nc2ccc(F)c(Cl)c2)S1(=O)=O,13.6% (active)
15,N#C/C(=C\c1c[nH]c2ccccc12)C(=O)Nc1ncc(Cc2ccc(Cl)cc2Cl)s1,5.66%
16,Brc1ccc(-c2cnnc(N3CCCC3)n2)cc1,66.5% (active)
17,CCCCNc1ccc2c3c(cccc13)C(=O)N(CCCC)C2=O,-0.02%
18,CC(=O)c1ccc(NC(=O)CN2C(=O)/C(=C/C=C/c3ccccc3)SC2=S)cc1,0.03%
19,CC(C)c1nnc(N2C(=O)C(O)=C(C(=O)c3cccs3)C2c2ccccc2)s1 (stereo not drawn),0.07%
20,Cc1ccc(C(=O)NCC(=O)OCC(=O)N(CC(C)C)c2c(N)n(Cc3ccccc3)c(=O)[nH]c2=O)cc1,0.05%
21,COc1cc2c3nnc(-c4ccc(F)cc4)c-3cn(Cc3cccc(F)c3)c2cc1OC,124% (active)
22,O/C=c1\ccc2cccc3nc(C(F)(F)F)nc1c23,1630% (active)
23,O=C(COC(=O)C1CC2C=CC1C2)Nc1cccc(S(=O)(=O)N2CCCCCC2)c1 (stereo not drawn),-0.04%
24,Cc1cccc(NC(=O)c2ccc(C(=O)c3ccccc3)cc2)n1,1.13%

row,SMILES,fluorescence artifact activation
1,Cc1ccc(/C=C/C(=O)Nc2cccc3cccnc23)o1,4.18%
2,COC(=O)C1=C(C(=O)OC)[C@@H]2Nc3ccccc3[C@@]23C[C@@H](C(=O)OC)N(C(=O)c2cccs2)C3=N1,11.6%
3,Cc1c(N2C(=O)/C(=C\c3ccc(N(C)C)cc3)N(C)C2=S)c(=O)n(-c2ccccc2)n1C,0.17%
4,CN(C)/C=C1\SC(=S)N(c2ccc(Br)cc2)C1=O,43.8% (active)
5,CNc1ccc2c3c(cccc13)C(=O)N(C)C2=O,40.8% (active)
6,O=C(O)c1cccc([N+](=O)[O-])c1C(=O)Nc1cccc2ccccc12,1.51%
7,Cc1ccc2c(C(=O)CN3CCC(C(N)=O)CC3)c(C)[nH]c2c1,9.54%
8,CCc1ccc(C(=O)NNc2cc(Cl)ccc2Cl)cc1,0.03%
9,O=C(c1ccccc1Nc1ccc(SC(F)F)cc1)N1CCCCC1,0.06%
10,CCn1c(NC(=O)Nc2cccc(C)c2C)cc2sccc21,0.08%
11,COc1cc(Cl)c(S(=O)(=O)NCc2ccccn2)cc1Cl,-0.05%
12,CCOc1cccc2c1OC(c1cc(OC)c(OC)c(OC)c1)N1N=C(c3ccc(C)o3)CC21 (stereo not drawn),0.15%
13,CCN1C(=O)/C(=C/C=C2/CCCN2C)OC1=S,0.08%
14,Fc1ccc(C2=CC(c3ccco3)n3ncnc3N2)cc1 (stereo not drawn),3.08%
15,O=C(O)c1ccccc1C1=Nc2ccc(O)cc2Oc2cc(O)ccc21,0.18%
16,CSc1nnc(N(CCC#N)CCC#N)s1,11.2%
17,CC1=C(C(=O)OCCCCCl)C(c2cc3c(cc2Br)OCO3)NC(=O)N1 (stereo not drawn),-0.02%
18,CCOC(=O)/C(C#N)=C(C)/C=C1\Sc2ccccc2N1CC,4.14%
19,Cn1nc(NC(=O)C2CCC2C(=O)O)c2c(F)cccc21 (stereo not drawn),7.56%
20,COCCN(CCOC)Cc1c(O)ccc2c1O/C(=C\c1ccco1)C2=O,0.11%
21,COC(=O)C1=C(CSc2nc3c(cc2C#N)CN(C)CC3)OC(N)=C(C#N)C1c1ccccc1F (stereo not drawn),3.38%
22,O=[N+]([O-])c1ccc(C2=NN(c3ccccc3)C(c3ccco3)C2)cc1 (stereo not drawn),-0.01%
23,Cc1ccc(/C=C/C(=O)N2CCN(S(=O)(=O)c3ccc(C)c(C)c3)CC2)o1,2.09%
24,O=c1c(/C=N/Nc2ccccc2)c(Sc2nnnn2-c2ccccc2)nc2ccccn12,-0.06%

row,SMILES,fluorescence artifact activation
1,CCOC(=O)c1[nH]c2ccc(OCC)cc2c1CCCN1C(=O)c2ccccc2C1=O,87.1% (active)
2,CCCN(CCC)C(=O)C1c2ccccc2Oc2ccccc21,3.9%
3,COc1ccc2[nH]c3c(c2c1)CCNC3c1ccc([N+](=O)[O-])o1 (stereo not drawn),-0.02%
4,Cc1ccc(NC(=O)C(C)Sc2nnc(C)n2C2CC2)cc1S(=O)(=O)N1CCOCC1 (stereo not drawn),0.96%
5,COC(=O)c1cc2c(C)c(C)c3ccccn3c-2c1C(=O)OC,0.46%
6,Cc1ccccc1-c1noc(-c2cccs2)n1,5.07%
7,CN1CCCN(Cc2cccc3ccccc23)CC1,0.24%
8,Cc1ccc2c(CN3CCCc4ccccc43)cc(=O)oc2c1C,-0.04%
9,O=C(CN1C(=O)c2ccccc2C1=O)N1CCN=C1c1ccccc1,19.8% (active)
10,O=C(O)c1cc(-c2ccc(/C=C3/SC(=S)N(Cc4ccccc4)C3=O)o2)ccc1Cl,0.02%
11,O=S(=O)(c1ccc(F)cc1)N1CCN(CCOc2ccccc2)CC1,361% (active)
12,CCOc1cc(/C=C2\N=C(SC(C)C(N)=O)N(c3ccc(OC(F)F)cc3)C2=O)ccc1O (stereo not drawn),3.79%
13,CCOc1ccc(Cn2nnc(C(=O)NCCc3ccccc3)c2N)cc1,40.2% (active)
14,NS(=O)(=O)c1ccc(N2N=C(c3ccccc3)CC2c2ccccc2)cc1 (stereo not drawn),15.1% (active)
15,NC(=O)NC(=O)COC(=O)c1cccc(NS(=O)(=O)/C=C/c2ccccc2)c1,6.11%
16,CC(=O)N(c1ccccc1)C1SC(=O)N(c2ccccc2)C1=O (stereo not drawn),0.05%
17,COc1ccc(-c2nn(-c3ccccc3)cc2/C=N/NC(N)=S)cc1OC,8.19%
18,CC(C)NC(=O)/C(C#N)=C\c1ccc(N(C)C)o1,48.4% (active)
19,C(=N\c1nc2ccccc2n1CCN1CCOCC1)/c1cccs1,-0.03%
20,COc1ccc(S(=O)(=O)N(CC(C)C)C2CCS(=O)(=O)C2)cc1OC (stereo not drawn),2.69%
21,COc1ccc(N2C(N)=NC(N)=NC2(C)C)cc1,-0.01%
